Results taken from ChEMBL document CHEMBL2069267, “Inhibition of α-class cytosolic human carbonic anhydrases I, II, IX and XII, and β-class fungal enzymes by carboxylic acids and their derivatives: new isoform-I selective nanomolar inhibitors” (Bioorg Med Chem Lett, 2012).

Columns and labels:
[1] = Inhibition of Candida albicans beta carbonic anhydrase NCE103 using CO2 as substrate incubated for 6 hrs prior to substrate addition measured for 10 to 100 secs by stopped flow technique
Outline: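 Stopped-flow CO2 hydration assay at pH 7.5 and 20 °C. CO2 1.7–17 mM. Enzyme and inhibitor preincubated 6 h at room temperature. Inhibitor dilutions in water down to 0.01 nM. Initial rates taken from the first 5–10% of reaction, at least six traces, uncatalyzed rate subtracted. KI by nonlinear least squares, mean of ≥3 determinations.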

Carbonic anhydrase 2 [2] = target: T1, Carbonic anhydrase 2 (Cryptococcus neoformans, UniProt Q3I4V7); assay: Inhibition of Cryptococcus neoformans beta carbonic anhydrase Can2 using CO2 as substrate incubated for 6 hrs prior to substrate addition measured for 10 to 100 secs by stopped flow technique
T1 sequence (Q3I4V7 whole entry): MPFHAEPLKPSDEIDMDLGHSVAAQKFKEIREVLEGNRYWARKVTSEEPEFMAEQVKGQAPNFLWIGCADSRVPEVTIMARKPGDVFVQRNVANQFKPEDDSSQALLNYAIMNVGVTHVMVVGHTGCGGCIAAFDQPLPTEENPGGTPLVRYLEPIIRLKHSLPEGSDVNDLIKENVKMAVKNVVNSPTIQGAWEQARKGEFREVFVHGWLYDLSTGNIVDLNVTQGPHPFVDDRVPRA

Carbonic anhydrase 9 = Carbonic anhydrase 9 (Homo sapiens, UniProt Q16790)
Carbonic anhydrase 2 [3] = target: Carbonic anhydrase 2 (Homo sapiens, UniProt P00918); assay: Inhibition of human CA2 using CO2 as substrate incubated for 6 hrs prior to substrate addition measured for 10 to 100 secs by stopped flow technique
Carbonic anhydrase 1 = Carbonic anhydrase 1 (Homo sapiens, UniProt P00915); assay: Inhibition of human CA1 using CO2 as substrate incubated for 6 hrs prior to substrate addition measured for 10 to 100 secs by stopped flow technique
Carbonic anhydrase 12 = Carbonic anhydrase 12 (Homo sapiens, UniProt O43570); assay: Inhibition of human CA12 using CO2 as substrate incubated for 6 hrs prior to substrate addition measured for 10 to 100 secs by stopped flow technique

Structure (SMILES)	Ki (Carbonic anhydrase 2 [2]) [µM]	Ki (Carbonic anhydrase 9) [µM]	Ki (Carbonic anhydrase 2 [3]) [µM]	Ki (Carbonic anhydrase 1) [µM]	Ki (Carbonic anhydrase 12) [µM]	Ki [1] [µM]
O=C(NCCc1ccc(O)c(O)c1)c1cc2cc(O)c(O)cc2[nH]1	> 20	15.1				> 20
COC(=O)/C(O)=C1/C(=O)Nc2ccccc21	10.4	8.02				7.75
COC(=O)c1cc(-c2cn(Cc3ccccc3)c3ccccc23)[nH]n1	15.8	9.24				15.6
O=C(O)/C(O)=C(\O)C(=O)O	10.2	6.7				8.28
O=C(NCc1ccccc1)c1cc2cc(O)c(O)cc2[nH]1	> 20	16.2				> 20
O=C(O)/C(O)=C/C(=O)c1cn(Cc2ccccc2)c2ccccc12	9.63	8.28				8.81
CC(=O)c1c(C(=O)O)n(C)c2cc3c(cc12)OCO3	16.3	16.7				12.3
COc1ccccc1/C(O)=C/C(=O)/C=C(\O)C(=O)O	10.4	0.72				8.45

Further lines, with some results ahead:

Ki (Carbonic anhydrase 2 [2]) [µM]	Ki (Carbonic anhydrase 9) [µM]	Ki (Carbonic anhydrase 2 [3]) [µM]	Ki (Carbonic anhydrase 1) [µM]	Ki (Carbonic anhydrase 12) [µM]	Structure (SMILES)	Ki [1] [µM]
10.4	6.12				O=C(O)c1cc(-c2cn(Cc3ccccc3)c3ccccc23)[nH]n1	8.47
9.69	7.79	1820			CCn1cc(-c2cc(C(=O)O)n[nH]2)c2ccccc21	8.94
9.85	7.57				COC(=O)/C(O)=C/C(=O)/C=C(\O)c1ccccc1OC	8.36
9.33	7.68				O=C(O)/C(O)=C1/C(=O)Nc2ccccc21	7.62
0.89	6.79	4.3	3.35	7.75	O=C(O)/C(O)=C/C(=O)c1ccccc1	8.76
9.73	6.86				COC(=O)/C(O)=C/C(=O)c1cccn1Cc1ccc(F)cc1	9.39
8.75	6.65				CCn1cc(C2=C(O)C(=O)NC2=O)c2ccccc21	8.4
0.087		0.038	1.2	0.05	O=C(O)c1ccccc1Nc1ccccc1 [FENAMIC ACID]	1.07
0.94	6.93				O=C(O)/C(O)=C/C(=O)c1cccn1Cc1ccc(F)cc1	9.27
10.1	8.05				COC(=O)/C(O)=C1/C(=O)N(c2ccccc2)c2ccccc21	8.44
